Experimental data published in the EternaBench riboswitch data.

How the values were obtained:
MS2 coat protein [1] = experiment: apparent Kd, MS2 coat protein; higher = weaker binding; RNA-MaP array; tryptophan 2.4 mM where present
In short: (§1)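 Green signal from SNAP-549-labelled MS2 coat protein was normalised to red-channel RNA signal and to the median Fmax of control clusters. The protein was titrated from 0.7 or 1.5 nM, doubling to 3 µM, without and then with constant ligand, over designs transcribed by stalled E. coli RNA polymerase on Illumina sequencing-chip clusters, in 100 mM Tris-HCl pH 7.5, 80 mM KCl, 4 mM MgCl2, BSA, DTT, yeast tRNA and Tween-20. The apparent Kd is the median of filtered per-cluster binding-curve fits.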

MS2 coat protein [2] = experiment: apparent Kd, MS2 coat protein; higher = weaker binding; RNA-MaP array; theophylline 2 mM where present
In short: as §1

[3] = designed as: ON switch for tryptophan, no ligand
[4] = ligand present: tryptophan, designed as: ON switch for tryptophan
[5] = designed as: OFF switch for tryptophan, no ligand
[6] = ligand present: tryptophan, designed as: OFF switch for tryptophan
[7] = designed as: OFF switch for theophylline, no ligand
[8] = ligand present: theophylline, designed as: OFF switch for theophylline
[9] = designed as: ON switch for theophylline, no ligand
[10] = ligand present: theophylline, designed as: ON switch for theophylline

GUCCUCAUGACGGCCGCCACUAAACAUGAGGAUCACCCAUGUAAUGAUCCAUUAAAUGAUAAUAGUAGGACCGGGUCAAAAUAAA
apparent Kd (MS2 coat protein [1]; [3]): 477 nM
apparent Kd (MS2 coat protein [1]; [4]): 669 nM

CGAGUAAGAACAAUCGAAUAACGGUUUUCGCGAGGACCGGUACGGCCGCCACUCGUGUGAUAUCACACAUGAGGAUCACCCAUGU
apparent Kd (MS2 coat protein [1]; [3]): 80.2 nM
apparent Kd (MS2 coat protein [1]; [4]): 41.2 nM

GGUUACUCUACGGCCGCCACUGAACAUGAGGAUCACCCAUGUAAUGUUCAGUAGUCUUUAGACAACAGGACCGGGUAGUGUAACC
apparent Kd (MS2 coat protein [1]; [3]): 228 nM
apparent Kd (MS2 coat protein [1]; [4]): 215 nM

CGCCACUCGAGUGAUCCUCACGAGUGGCUACGAGGACCGGUACGGCCGCCACUCGAAUUAACAUGAGGAUCACCCAUGUAAUCUA
apparent Kd (MS2 coat protein [1]; [3]): 56.7 nM
apparent Kd (MS2 coat protein [1]; [4]): 27.7 nM

AGAUUCGACACGGCCGCCACUCGUGACGGAUUUCCGAGUGUCGAACAUGAGGAUCACCCAUGUACGAGGACCGGGUGUUGAGUCU
apparent Kd (MS2 coat protein [1]; [5]): 74.7 nM
apparent Kd (MS2 coat protein [1]; [6]): 499 nM

GGGAGGUAGGCGGCCGCCACUGAUUUUCAUAUAUAUAUAACAUGAGGAUCACCCAUGUAGAUAUGCAGGACCGGGCCUGUUUUUU
apparent Kd (MS2 coat protein [1]; [3]): 23.9 nM
apparent Kd (MS2 coat protein [1]; [4]): 19.3 nM

AACAUACAAUAUUAGGUGGAUAUAAGGCGGCGAGGACCGGUACGGCCGCCACUCGCGUACAUGAGGAUCACCCAUGUCUGAAACU
apparent Kd (MS2 coat protein [1]; [3]): 20.4 nM
apparent Kd (MS2 coat protein [1]; [4]): 23.5 nM

GGAGUAGGAAACUAUUCCAAUCCUCGUGAACGAGGACCGGUACGGCCGCCACUCGAUAAUUAAUAACAUGAGGAUCACCCAUGUA
apparent Kd (MS2 coat protein [1]; [5]): 83.7 nM
apparent Kd (MS2 coat protein [1]; [6]): 121 nM

AAACAUGAGGCGGCCGCCACUGUAUGAACAUGAGGAUCACCCAUGUAUGUACCCAUGUGUGUACACAGGACCGGGCCAUGUGGAU
apparent Kd (MS2 coat protein [1]; [5]): 28.1 nM
apparent Kd (MS2 coat protein [1]; [6]): 19.9 nM

ACCUGCGUUUGAUUCUAUCAGACGCAGGUUCGAGGACCGGUACGGCCGCCACUCGGACAUGAGGAUCACCCAUGUUUGACAUGGG
apparent Kd (MS2 coat protein [1]; [5]): 64.5 nM
apparent Kd (MS2 coat protein [1]; [6]): 211 nM

AACAUGAGGAUCACCCAUGUACAUUUCGAUCGAGGACCGGUACGGCCGCCACUCGAAAACAUGAGGAUCACCCAUGUUCAACAGG
apparent Kd (MS2 coat protein [1]; [3]): 296 nM
apparent Kd (MS2 coat protein [1]; [4]): 184 nM

UUAGUAACGACGGCCGCCACUGAAUUUGAACAUGAGGAUCACCCAUGUAGAGAUCCUAGAAUAAACAGGACCGGGUCUGAUAAUG
apparent Kd (MS2 coat protein [1]; [5]): 95.7 nM
apparent Kd (MS2 coat protein [1]; [6]): 118 nM

CUACAUUUGUAGAAACCGGUCAACAAUAAUCGAGGACCGGUACGGCCGCCACUCGAUGUGUUAUACACAUGAGGAUCACCCAUGU
apparent Kd (MS2 coat protein [1]; [3]): 21.1 nM
apparent Kd (MS2 coat protein [1]; [4]): 17.4 nM

AACAUGAGGAUCACCCAUGUGUCCUCGAAACGAGGACCGGUACGGCCGCCACUCGACGUAUGUUGACGAAAAGUCAGCAUACGAA
apparent Kd (MS2 coat protein [1]; [5]): 281 nM
apparent Kd (MS2 coat protein [1]; [6]): 885 nM

CGGUUUGUGAUGGAUACCAGCAGAGAAAAUGUUUAUCCUAACAUGAGGAUCACCCAUGUGUGCCCUUGGCAGCUGUUGUGGGCUG
apparent Kd (MS2 coat protein [2]; [7]): 50.5 nM
apparent Kd (MS2 coat protein [2]; [8]): 84.9 nM

AUCCUCUAGAAUGAUACCAGACCAAACAUGAGGAUCACCCAUGUAUCAGGCAAUUGUUACGUCCCUUGGCAGCAUGUAUGCCGAC
apparent Kd (MS2 coat protein [2]; [9]): 27.7 nM
apparent Kd (MS2 coat protein [2]; [10]): 28.1 nM

UCGUGUAUUUCGGAUACCAGUGAAAUCGAUACAUGAGGAUCACCCAUGUGAGAGGAUGUACACCCUUGGCAGCUGUCUGUAUCUG
apparent Kd (MS2 coat protein [2]; [9]): 16.3 nM
apparent Kd (MS2 coat protein [2]; [10]): 15.2 nM

AACAUGAGGAUCACCCAUGUGUCCCUUGAUACCAGUCCCAUGUGAGACCCUUGGCAGCAAACAUGAGGAUCACCCAUGUCCCAUG
apparent Kd (MS2 coat protein [2]; [9]): 102 nM
apparent Kd (MS2 coat protein [2]; [10]): 142 nM

AGCUCAGAGAGUGAUACCAGACUACAUGAGGAUCACCCAUGUUACUUUUAAAUAUCAUGAGUCCCUUGGCAGCACAAGAAGAGCA
apparent Kd (MS2 coat protein [2]; [7]): 81 nM
apparent Kd (MS2 coat protein [2]; [8]): 168 nM

CAUAAUUUAUCCUAUAAAACUAUUAGUGAUACCAGCACCUCAUGAUGCCCUUGGCAGCACUUACAUGAGGAUCACCCAUGUUUUA
apparent Kd (MS2 coat protein [2]; [9]): 172 nM
apparent Kd (MS2 coat protein [2]; [10]): 214 nM

UCUUACUAUAGUGAUACCAGACGUACAUGAGGAUCACCCAUGUUACAUUCUUGGUUAAAAGUCCCUUGGCAGCACGAUUUGUUCG
apparent Kd (MS2 coat protein [2]; [7]): 9.28 nM
apparent Kd (MS2 coat protein [2]; [8]): 9.5 nM

GCACUACAUGAGGAUCACCCAUGUGCAGAUACCAGAGGUGUAUGCCUCCCUUGGCAGCUGAGUAGCUCUGGAGGCCUAUUGGUUU
apparent Kd (MS2 coat protein [2]; [9]): 15 nM
apparent Kd (MS2 coat protein [2]; [10]): 19.1 nM
